This is an account of results in paper PMC3517046 (ChemMedChem, 2011).

A word on the MRT: it is the average time that molecules of a dose stay in the body. For orientation: clearance means the rate of elimination divided by the concentration. The half-life is how long it takes for the measured level to halve. A lower half-life goes with fast loss.

For data set [1], the target named is recombinant, purified human ATX (Homo sapiens, UniProt Q13822). Nature of the data set: ATX IC50 and mechanism of inhibition. The data set is classed as biochemical. Summed up:
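Recombinant purified human ATX with FS3 (1 µM final) in Tris 50 mM, NaCl 140 mM, KCl 5 mM, CaCl2 1 mM, MgCl2 1 mM, pH 8.0, plus 15 µM fatty-acid-free BSA. IC50 came from full dose-responses. For mechanism, FS3 was varied 0.3–20 µM at three inhibitor levels including zero.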

Data set [2] can be described thus: Pharmacokinetics after i.v. bolus. The data set is classed as in vivo, Sprague-Dawley rats. Conditions: rat. Summed up: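 Male Sprague–Dawley rats (250–275 g) fitted with jugular and femoral catheters received a single 5.8 mg/kg i.v. femoral bolus; drug was dissolved in propylene glycol and diluted in rat plasma. Jugular blood was drawn from 5 to 1440 min into lithium heparin. Plasma was butanol-extracted at pH 4.0 with internal standard and quantified by LC-MS/MS on a C8 column. Non-compartmental analysis gave AUC (trapezoidal), CL=dose/AUC, MRT=AUMC/AUC and Vdss=CL×MRT.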

The target of data set [3] is T1, ATX (Homo sapiens, UniProt Q13822). Nature of the data set: Inhibition of LPA production from ADMAN-LPC by ATX. The data set is classed as biochemical. The note with it: compound 3 μM, 0.5 μM ADMAN-LPC, 100 nM ATX. Summed up:
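ADMAN-LPC (0.5 µM final) was incubated with 100 nM ATX, with or without 3 µM test compound, at 37 °C for 4 h. Lipids were extracted and separated by silica TLC in CHCl3/MeOH/NH4OH (60:35:8). Fluorescent LPC and LPA bands were visualized under a UV imager.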

The target in data set [4] is T1, ATX. Nature of the data set: Inhibition of pNP-TMP hydrolysis by ATX. Conditions: compound 10 μM, 5 mM pNP-TMP, 4 nM ATX; compared with LPA 18:1 10 μM. Type of data set: biochemical. Summed up:
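Reactions held 4 nM ATX and 5 mM pNP-TMP, with vehicle or 10 µM test compound, in Tris 50 mM/NaCl 140 mM/KCl 5 mM/CaCl2 1 mM/MgCl2 1 mM, pH 8.0. They ran at 37 °C with absorbance monitored at 405 nm.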

In a further data set the test system is Swiss mice. Nature of the data set: Acute murine toxicity study. The data set is classed as in vivo. The note with it: 1-10-30 mg/kg/day for 10 days.
For the next data set, the system named is MM1 hepatoma cells. Put plainly: MM1 cell invasion of HUVEC monolayers. Type of data set: cell-based, rat. Summed up:
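HUVECs (passage 7, 1.3×10^5/well) were grown on 0.2% gelatin for two days to confluence. Rat MM1 hepatoma cells, calcein AM-labelled (2 µg/mL, 2 h), were seeded at 5×10^4/well. Invasion ran 24 h in MCDB-131 with 1% serum, with or without 1.5 µM LPC (BSA-complexed, 30 µM BSA final). After five PBS rinses and formalin fixation, flattened cells beneath the monolayer were counted in ≥5 fields at 100×.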

A further data set has as its system plasma LPA. Nature of the data set: Plasma LPA levels after i.v. bolus. Type of data set: in vivo, Sprague-Dawley rats. The note with it: rat, i.v. 5.8 mg/kg, first rapid decrease.
For another data set, the target named is T2, NPP6 (Homo sapiens, UniProt Q6UWR7).
T2 sequence (Q6UWR7 23-440): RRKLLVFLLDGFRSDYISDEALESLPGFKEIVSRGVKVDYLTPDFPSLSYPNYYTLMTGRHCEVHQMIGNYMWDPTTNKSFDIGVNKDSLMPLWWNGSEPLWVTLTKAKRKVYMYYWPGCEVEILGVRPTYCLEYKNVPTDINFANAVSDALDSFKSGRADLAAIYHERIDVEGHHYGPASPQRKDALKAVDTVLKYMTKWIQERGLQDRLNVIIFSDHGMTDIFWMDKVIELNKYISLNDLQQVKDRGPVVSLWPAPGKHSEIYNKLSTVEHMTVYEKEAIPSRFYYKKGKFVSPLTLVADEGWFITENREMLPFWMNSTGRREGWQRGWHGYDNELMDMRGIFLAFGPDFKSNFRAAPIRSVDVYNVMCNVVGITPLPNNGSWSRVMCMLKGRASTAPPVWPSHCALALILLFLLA
Put plainly: NPP6 inhibition assay. The data set is classed as biochemical. The note with it: read-out: NPP6 Activity, % control (10μM). Summed up: (§1)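 Recombinant purified NPP6 or NPP7 (8.3 nM final) was incubated with pNPPC (10 µM) and a single 10 µM compound concentration. Liberated p-nitrophenol was read at 405 nm for up to 1 h, within the linear range. Activity was normalized to vehicle control.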

The next data set addresses T3, NPP7 (Homo sapiens, UniProt Q6UWV6).
T3 sequence (Q6UWV6 22-458): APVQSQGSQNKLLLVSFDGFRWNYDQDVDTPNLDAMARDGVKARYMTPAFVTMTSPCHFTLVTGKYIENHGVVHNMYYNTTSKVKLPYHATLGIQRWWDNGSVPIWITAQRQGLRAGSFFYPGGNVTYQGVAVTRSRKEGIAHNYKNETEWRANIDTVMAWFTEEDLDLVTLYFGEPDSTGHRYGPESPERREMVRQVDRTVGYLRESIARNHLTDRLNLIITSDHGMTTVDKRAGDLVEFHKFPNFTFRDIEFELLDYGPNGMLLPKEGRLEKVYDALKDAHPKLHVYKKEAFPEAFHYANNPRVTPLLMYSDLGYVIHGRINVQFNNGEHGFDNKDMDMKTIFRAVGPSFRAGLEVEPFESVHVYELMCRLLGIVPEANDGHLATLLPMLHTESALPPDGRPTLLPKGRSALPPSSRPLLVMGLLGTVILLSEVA
Put plainly: NPP7 inhibition assay. Type of data set: biochemical. The note with it: read-out: NPP7 Activity, % control (10μM). In short, it runs like this:
as §1

The mark [5] stands for this setting: male, Sprague-Dawley, plasma, iv, 5.8 mg/kg.

`CCCCCCCCCCCCCCCc1ccc(CP(=O)(O)O)cc1` [Compound 22, 4-pentadecylbenzylphosphonic acid]: the “ATX Mechanism of Inhibition” value in data set [1] (FS-3 substrate 0.3-20 μM, inhibitor 0, 0.5x, 2x IC50) was “Mixed”. Besides, the “ATX Ki′” value in data set [1] (affinity for enzyme substrate complex, FS-3) worked out at 280 nM. For the same compound, in [2] (setting [5]), the mean residence time (MRT) was 7.6 h and the clearance is 8.6 ± 0.5 mL/min/kg. This compound had a half-life in data set [2] (male, Sprague-Dawley, plasma, iv, 5.8 mg/kg, terminal half-life, i.v. 5.8 mg/kg) of 10 h. In data set [2] (i.v. 5.8 mg/kg), the “mean plasma residence time” value amounted to 7.6 ± 0.5 h. Further, the “inhibition of hydrolysis of ADMAN-LPC (LPA production)” value at ATX [3] was “inhibited”. The “inhibition of hydrolysis of pNP-TMP” value against ATX [4] is “inhibit the hydrolysis”. In the data set on Swiss mice, the death result is reported as “No death was detected in any of the groups”. Also, in the data set on Swiss mice (i.p.), the “non-observable adverse effect level” value is greater than 10 mg/kg. The “basal rate of invasion of HUVEC monolayer” value in the data set with MM1 hepatoma cells (compounds alone, without LPC) was “did not reduce”. Also, in the data set with MM1 hepatoma cells (with 1.5 μM LPC, 24 h), the “LPC-dependent invasion of the HUVEC monolayer” value was “dose-dependently inhibited”. Further, in the data set on plasma LPA, the “time of nadir of plasma LPA levels” value came to 60 min.

In the case of `CCCCCCCCCCCCCC(=O)Nc1ccc(CP(=O)(O)O)cc1` [Compound S32826, 4-tetradecanoylaminobenzyl phosphonic acid], the remaining activity at 10 µM on NPP6 is 102%; on NPP7 it was 101%.
